Columns and labels:
5-HT7 = target: T1, 5-HT7 (Drosophila melanogaster, UniProt P20905); assay: Calcium imaging of receptor expressed in HEK-293T cells; format: cell-based; settings: 100 μM metitepine; stated for all 5-HT receptors
T1 sequence (P20905 1-564): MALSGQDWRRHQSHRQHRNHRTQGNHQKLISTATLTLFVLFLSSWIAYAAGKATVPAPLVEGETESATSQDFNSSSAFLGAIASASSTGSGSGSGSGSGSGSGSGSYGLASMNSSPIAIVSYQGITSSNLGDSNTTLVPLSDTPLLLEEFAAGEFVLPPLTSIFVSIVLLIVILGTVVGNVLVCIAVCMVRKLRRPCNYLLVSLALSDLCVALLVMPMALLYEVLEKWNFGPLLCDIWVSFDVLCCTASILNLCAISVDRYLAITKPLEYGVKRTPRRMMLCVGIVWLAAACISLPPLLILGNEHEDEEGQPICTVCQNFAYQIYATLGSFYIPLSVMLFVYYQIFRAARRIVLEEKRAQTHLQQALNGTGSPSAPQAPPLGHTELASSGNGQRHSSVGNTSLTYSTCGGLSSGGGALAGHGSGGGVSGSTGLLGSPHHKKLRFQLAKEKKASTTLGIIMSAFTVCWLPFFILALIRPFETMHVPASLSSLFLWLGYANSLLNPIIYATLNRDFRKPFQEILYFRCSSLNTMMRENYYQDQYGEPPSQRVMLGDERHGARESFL

Drosophila larvae [1] = assay: Larval locomotion; format: in vivo, Drosophila melanogaster
5-HT2B = target: T2, 5-HT2B (Drosophila melanogaster, UniProt Q8INQ6); assay: Calcium imaging of receptor expressed in HEK-293T cells; format: cell-based; settings: 100 μM metitepine; stated for all 5-HT receptors
T2 sequence (Q8INQ6 1-904): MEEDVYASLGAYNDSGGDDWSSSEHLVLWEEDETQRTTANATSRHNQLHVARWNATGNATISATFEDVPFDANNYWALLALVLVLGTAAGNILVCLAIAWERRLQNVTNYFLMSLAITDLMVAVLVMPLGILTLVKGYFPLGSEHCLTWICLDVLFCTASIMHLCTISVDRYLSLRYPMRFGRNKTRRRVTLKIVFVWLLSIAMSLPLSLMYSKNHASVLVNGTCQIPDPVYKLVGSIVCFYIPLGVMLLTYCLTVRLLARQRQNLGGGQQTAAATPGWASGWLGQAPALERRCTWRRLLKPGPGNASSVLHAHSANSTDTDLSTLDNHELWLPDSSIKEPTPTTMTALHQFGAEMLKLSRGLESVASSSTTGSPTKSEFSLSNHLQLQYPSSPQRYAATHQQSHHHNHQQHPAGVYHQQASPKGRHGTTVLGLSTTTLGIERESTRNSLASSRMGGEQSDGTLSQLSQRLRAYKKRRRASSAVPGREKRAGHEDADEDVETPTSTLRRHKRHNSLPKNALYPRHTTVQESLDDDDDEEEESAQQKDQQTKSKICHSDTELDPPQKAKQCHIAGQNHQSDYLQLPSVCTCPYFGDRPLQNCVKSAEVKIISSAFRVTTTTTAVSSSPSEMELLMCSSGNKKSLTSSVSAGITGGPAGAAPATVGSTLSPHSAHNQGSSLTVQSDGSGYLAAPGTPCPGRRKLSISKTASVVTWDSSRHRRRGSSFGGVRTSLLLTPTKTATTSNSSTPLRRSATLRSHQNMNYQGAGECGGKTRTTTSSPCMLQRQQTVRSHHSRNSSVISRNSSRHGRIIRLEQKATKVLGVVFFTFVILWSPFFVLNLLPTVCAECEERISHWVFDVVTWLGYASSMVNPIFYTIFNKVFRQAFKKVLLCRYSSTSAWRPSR

5-HT2A = target: T3, 5-HT2A (Drosophila melanogaster, UniProt Q9VN38); assay: as above; format: cell-based; settings: 100 μM metitepine; stated for all 5-HT receptors
T3 sequence (Q9VN38 1-868): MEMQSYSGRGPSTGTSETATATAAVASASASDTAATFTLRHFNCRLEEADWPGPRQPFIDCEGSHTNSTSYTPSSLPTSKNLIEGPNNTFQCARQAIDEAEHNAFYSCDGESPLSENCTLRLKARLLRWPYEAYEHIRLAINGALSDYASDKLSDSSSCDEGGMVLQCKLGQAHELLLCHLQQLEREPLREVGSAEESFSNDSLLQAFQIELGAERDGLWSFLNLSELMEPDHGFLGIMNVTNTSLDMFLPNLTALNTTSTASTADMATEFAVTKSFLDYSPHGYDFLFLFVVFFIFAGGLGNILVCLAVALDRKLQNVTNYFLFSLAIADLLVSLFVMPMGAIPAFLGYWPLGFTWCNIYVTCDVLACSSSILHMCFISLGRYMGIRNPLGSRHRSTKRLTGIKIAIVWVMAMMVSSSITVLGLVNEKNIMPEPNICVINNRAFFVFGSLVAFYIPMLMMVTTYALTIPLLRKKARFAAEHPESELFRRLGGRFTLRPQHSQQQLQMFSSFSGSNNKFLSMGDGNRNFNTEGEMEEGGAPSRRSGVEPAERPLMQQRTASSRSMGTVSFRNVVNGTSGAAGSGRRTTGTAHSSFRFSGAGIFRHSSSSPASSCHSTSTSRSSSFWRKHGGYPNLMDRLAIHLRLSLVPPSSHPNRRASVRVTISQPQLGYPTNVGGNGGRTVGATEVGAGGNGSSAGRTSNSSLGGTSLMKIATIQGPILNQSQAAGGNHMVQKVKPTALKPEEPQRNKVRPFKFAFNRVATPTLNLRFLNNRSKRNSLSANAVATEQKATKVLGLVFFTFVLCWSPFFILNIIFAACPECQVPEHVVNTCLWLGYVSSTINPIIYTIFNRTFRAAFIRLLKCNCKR

C. elegans = settings: different small molecule screen; cited from earlier work
[2] = test system: Drosophila first instar larvae; assay: Liquid food feeding assay; format: in vivo, Drosophila melanogaster; settings: for dose-response verification: 14 secondary screen hits chosen for dose-response curve
5-HT1A = target: T4, 5-HT1A (Drosophila melanogaster, UniProt P28285); assay: Calcium imaging of receptor expressed in HEK-293T cells; format: cell-based; settings: 100 μM metitepine; stated for all 5-HT receptors
T4 sequence (P28285 1-834): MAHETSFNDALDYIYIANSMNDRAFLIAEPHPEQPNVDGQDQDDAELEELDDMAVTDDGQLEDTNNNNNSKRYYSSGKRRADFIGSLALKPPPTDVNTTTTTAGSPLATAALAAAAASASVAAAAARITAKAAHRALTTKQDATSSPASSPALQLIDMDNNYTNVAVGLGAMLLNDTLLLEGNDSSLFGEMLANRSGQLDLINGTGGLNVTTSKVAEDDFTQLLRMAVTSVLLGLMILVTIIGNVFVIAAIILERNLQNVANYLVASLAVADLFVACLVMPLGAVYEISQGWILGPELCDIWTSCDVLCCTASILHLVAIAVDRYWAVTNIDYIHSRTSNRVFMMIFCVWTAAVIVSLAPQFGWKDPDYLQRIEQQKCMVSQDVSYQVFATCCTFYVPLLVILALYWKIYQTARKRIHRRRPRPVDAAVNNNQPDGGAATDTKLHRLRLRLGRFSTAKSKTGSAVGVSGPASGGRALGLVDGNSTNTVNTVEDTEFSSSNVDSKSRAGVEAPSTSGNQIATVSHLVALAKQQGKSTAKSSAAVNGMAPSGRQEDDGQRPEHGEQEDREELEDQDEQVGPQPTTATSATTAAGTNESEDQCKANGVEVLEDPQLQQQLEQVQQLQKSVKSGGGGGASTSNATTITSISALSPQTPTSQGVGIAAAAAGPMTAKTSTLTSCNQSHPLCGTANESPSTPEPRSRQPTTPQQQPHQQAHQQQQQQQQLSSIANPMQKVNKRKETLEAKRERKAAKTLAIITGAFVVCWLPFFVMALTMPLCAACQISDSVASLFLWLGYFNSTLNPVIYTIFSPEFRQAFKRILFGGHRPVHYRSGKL

Drosophila larvae [3] = assay: Solid food feeding assay; format: in vivo, Drosophila melanogaster
Method in brief: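 Larvae aged 0–2 h were fed 17 h at 25°C and 70% humidity on cornmeal-agar-molasses food containing 0.05% bromophenol blue plus solvent or test compound. Individual larvae were imaged, and digestive-tract optical density was measured. Values were normalized to same-day solvent-treated larvae and reported as mean ± s.e.m.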

HEK-293T cells = assay: ATP control after metitepine treatment; format: cell-based; settings: 100 μM metitepine; ATP activated all cells afterwards
5-HT1B = target: T5, 5-HT1B (Drosophila melanogaster, UniProt P28286); assay: Calcium imaging of receptor expressed in HEK-293T cells; format: cell-based
T5 sequence (P28286 1-617): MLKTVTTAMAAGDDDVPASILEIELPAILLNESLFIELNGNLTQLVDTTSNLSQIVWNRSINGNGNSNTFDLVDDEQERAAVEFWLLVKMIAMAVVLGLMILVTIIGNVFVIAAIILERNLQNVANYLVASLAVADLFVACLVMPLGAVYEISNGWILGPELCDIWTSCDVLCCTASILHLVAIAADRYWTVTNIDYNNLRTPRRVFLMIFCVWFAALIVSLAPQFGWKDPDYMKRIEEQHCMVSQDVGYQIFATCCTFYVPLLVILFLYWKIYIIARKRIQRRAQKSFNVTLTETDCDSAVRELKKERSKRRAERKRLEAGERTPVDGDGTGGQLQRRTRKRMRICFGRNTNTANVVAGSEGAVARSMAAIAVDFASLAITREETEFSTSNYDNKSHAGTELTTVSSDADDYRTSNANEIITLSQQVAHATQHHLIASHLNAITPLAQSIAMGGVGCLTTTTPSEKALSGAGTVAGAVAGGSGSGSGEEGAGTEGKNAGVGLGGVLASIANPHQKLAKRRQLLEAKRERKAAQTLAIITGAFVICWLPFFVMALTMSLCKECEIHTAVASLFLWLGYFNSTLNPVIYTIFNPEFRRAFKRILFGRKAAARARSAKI

Compound | responses to 5-HT in presence of drug (5-HT7) | crawling speed (Drosophila larvae [1]; 100 μM in solid food, 17 hours, agar surface) | responses to 5-HT in presence of drug (5-HT2B) | responses to 5-HT in presence of drug (5-HT2A) | lifespan (C. elegans) | food accumulation immediately after exposure ([2]; 0-h recovery) | dose-response verification [2] | anorectic effect 4 hours after treatment ([2]; 4 h recovery) | food intake 24 hours after treatment ([2]; 24 h recovery, rebound from drug-induced fasting) | threshold concentration for efficacy ([2]; liquid food with fluorescein, increasing effects at 50 and 100 μM) | duration of anorectic effect after treatment ([2]; recovery time course after metitepine treatment) | responses to 5-HT in presence of drug (5-HT1A) | solid food accumulation in digestive tract (Drosophila larvae [3]; cornmeal-agar-molasses diet with bromophenol blue, 100 μM (Fig. 3a)) | threshold efficacy dose (Drosophila larvae [3]; solid food with bromophenol blue, optical density of gut) | cell survival after treatment (HEK-293T cells) | IC50 (5-HT1B) | responses to 5-HT in presence of drug (5-HT1B; 100 μM metitepine, stated for all 5-HT receptors) | larval locomotion (Drosophila larvae [1]; at concentrations as low as 10 μM, data not shown) | feeding in pilot screen ([2]; pilot screen, tested individually at 20 μg/ml, data not shown)
CSc1ccc2c(c1)C(N1CCN(C)CC1)Cc1ccccc1S2 (centres unmarked) [Metitepine] | dramatically suppressed or completely abolished | crawled at the same speed as solvent treated controls | dramatically suppressed or completely abolished | dramatically suppressed or completely abolished | extends lifespan | reduced food accumulation | showed reliable dose-dependent responses | not evident | ate significantly more | 10 µM | 2 h | dramatically suppressed or completely abolished | accumulated less solid food | 50 µM | did not kill the cells | 58 µM | dramatically suppressed or completely abolished |  | 
COC(=O)[C@H]1[C@H]2C[C@@H]3c4[nH]c5cc(OC)ccc5c4CCN3C[C@H]2C[C@@H](OC(=O)c2cc(OC)c(OC)c(OC)c2)[C@@H]1OC [Reserpine] |  |  |  |  |  |  | showed reliable dose-dependent responses |  |  |  |  |  |  |  |  |  |  | dramatically reduced larval locomotion | 
C[C@@H]1C[C@@H]([C@H](O)CC2CC(=O)NC(=O)C2)C(=O)[C@@H](C)C1 [cycloheximide] |  |  |  |  |  |  |  |  |  |  |  |  |  |  |  |  |  |  | inhibited feeding

Reference: publication PMC3698492 (Scientific Reports, 2013)
